Experiments:
[1] = Partition coefficient (logP); assay type: physicochemical; conditions: octanol/water
How it was run: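 log P calculated with XLOGP 2.0, not measured.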

[2] = Anticonvulsant activity against audiogenic seizures in DBA/2 mice in tonic phase; assay type: functional; conditions: Mus musculus
How it was run: (§1)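 DBA/2 mice (8–12 g, 22–25 days), groups of 10, given ip doses of 3.3–200 µmol/kg in 50% DMSO/50% saline. Auditory stimulation 30 min later after 60 s habituation under a dome. Incidence of each seizure phase scored. ED50 by Litchfield–Wilcoxon, at least 32 animals, 95% confidence limits.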

[3] = Protective index as the ratio of TD50 to ED50 (from the clonic phase of the audiogenic seizures).; conditions: for selectivity ratio: read-out: PI
How it was run: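 Ratio of rotarod TD50 to ED50 from the clonic phase of audiogenic seizures in DBA/2 mice, both after ip dosing.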

[4] = Percentage reduction of ATPA evoked currents at a concentration of 100 uM in cerebellar neurons; assay type: functional
How it was run: (§2)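 Whole-cell voltage clamp of rat cerebellar granule neurons cultured 7 days (7–8-day-old Sprague–Dawley pups; Ara-C 10 µM from 24 h). External solution pH 7.4. KA or ATPA and test agent all applied at 100 µM by Y-tube, DMSO final below 1%. Mean ± SE of at least 10 cells.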

[5] = Percentage reduction of KA (kainate) evoked currents at a concentration of 100 uM in cerebellar neurons; assay type: functional; how it was run: as §2
[6] = Toxicity assessed by Rotarod test (locomotor deficit) in mice.; assay type: organism-based; conditions: mouse, in vivo
How it was run: (§3)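 Male Swiss mice (20–26 g), groups of 10, trained on a 3-cm rotarod at 8 rpm. Tested 30 min after ip dosing; impairment defined as failure to stay on for 2 min. TD50 by Litchfield–Wilcoxon, at least 32 animals, 95% confidence limits.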

[7] = species on record: Mus musculus; experiment: Anticonvulsant activity against audiogenic seizures in DBA/2 mice in clonic phase.; assay type: functional; how it was run: as §1
[8] = tested on: Mus musculus; experiment: Anticonvulsant activity against audiogenic seizures in DBA/2 mice in clonic phase after 15 min intraperitoneal administration (95% confidence limit in parentheses); assay type: functional; conditions: ip, 0.25 h
How it was run: (§4)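 Time course: DBA/2 mice (8–12 g, 22–25 days) dosed ip in 50% DMSO/50% saline and challenged with sound 15 to 120 min after dosing. Clonic phase scored; ED50 in µmol/kg by Litchfield–Wilcoxon with 95% confidence limits. Between-compound differences at each time by Litchfield–Wilcoxon (*p<0.05, **p<0.01).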

[9] = species on record: Mus musculus; experiment: Anticonvulsant activity against MES induced seizures in swiss mice in tonic phase (95% confidence limits); assay type: functional
How it was run: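 Swiss mice dosed ip in 50% DMSO/50% saline, then shocked via ear-clip electrodes (50 mA, 20 ms pulse width, 35 Hz, 400 ms). Protection defined as abolition of tonic hindlimb extension. Four to five doses, 8–10 mice each; ED50 by Litchfield–Wilcoxon with 95% confidence limits.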

[10] = tested on: Mus musculus; experiment: Anticonvulsant activity against audiogenic seizures in DBA/2 mice in clonic phase after 45 min intraperitoneal administration (95% confidence limit in parentheses)**indicates p<0.01; assay type: functional; conditions: ip, 0.75 h
How it was run: (§5)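 DBA/2 mice (8–12 g, 22–25 days old), genetically sound-susceptible, groups of 10. Dosed ip (0.1 mL/10 g) as fresh solution in 50% DMSO/50% saline, doses 3.3-200 μmol/kg; auditory stimulation after 60 s habituation under dome, at 30 min (time-course: 15–120 min post-dose).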

[11] = tested on: Mus musculus; experiment: Anticonvulsant activity against KA induced seizures in DBA/2 mice at a dose of 32 mg/kg at CD97 after intraperitoneal administration (95% confidence limits); assay type: functional; conditions: ip
[12] = tested on: Mus musculus; experiment: Anticonvulsant activity against audiogenic seizures in DBA/2 mice in clonic phase after 90 min intraperitoneal administration (95% confidence limit in parentheses)*indicates p<0.05; assay type: functional; conditions: ip, 1.5 h; how it was run: as §4
[13] = tested on: Mus musculus; experiment: Anticonvulsant activity against audiogenic seizures in DBA/2 mice in clonic phase after 120 min intraperitoneal administration (95% confidence limit in parentheses); assay type: functional; conditions: ip, 2 h; how it was run: as §4
[14] = tested on: Mus musculus; experiment: Anticonvulsant activity against audiogenic seizures in DBA/2 mice in clonic phase after 30 min intraperitoneal administration (95% confidence limit in parentheses)**indicates p<0.01; assay type: functional; conditions: ip, 0.5 h; how it was run: as §5
[15] = species on record: Mus musculus; experiment: Anticonvulsant activity against PTZ induced seizures in swiss mice in clonic phase (95% confidence limits); assay type: functional
[16] = tested on: Mus musculus; experiment: Anticonvulsant activity against AMPA induced seizures in DBA/2 mice after intracerebro ventricular administration at the CD97 for tonus (11.7 nmol) (95% confidence limits); assay type: functional; conditions: central
[17] = species on record: Rattus norvegicus; experiment: Percentage reduction of ATPA evoked currents at a concentration of 100 uM in cerebellar neurons
[18] = species on record: Rattus norvegicus; experiment: Percentage reduction of KA (kainate) evoked currents at a concentration of 100 uM in cerebellar neurons
[19] = tested on: Mus musculus; experiment: Anticonvulsant activity against AMPA induced seizures in DBA/2 mice after intracerebro ventricular administration at the CD97 for clonus (9.7 nmol) (95% confidence limits); assay type: functional; conditions: central
[20] = species on record: Mus musculus; experiment: Anticonvulsant activity against audiogenic seizures in DBA/2 mice in tonic phase (95% confidence limit in parentheses); assay type: functional; how it was run: as §5
[21] = Locomotion assessed by Rotarod test in mice; assay type: organism-based; conditions: mouse, in vivo; how it was run: as §3
[22] = tested on: Mus musculus; experiment: Anticonvulsant activity against audiogenic seizures in DBA/2 mice in clonic phase after 60 min intraperitoneal administration (95% confidence limit in parentheses)**indicates p<0.01; assay type: functional; conditions: ip, 1 h; how it was run: as §5
[23] = species on record: Rattus norvegicus; experiment: Percentage reduction of ATPA evoked currents at a concentration of 100 uM in cerebellar neurons; remark: listed apart in the source
[24] = species on record: Rattus norvegicus; experiment: Percentage reduction of KA (kainate) evoked currents at a concentration of 100 uM in cerebellar neurons; remark: listed apart in the source
[25] = Protective index as the ratio of TD50 value to that of ED50 value (from the clonic phase of the audiogenic seizures).; assay type: functional
How it was run: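 PI = TD50/ED50. TD50 from rotarod (3 cm, 8 rpm; failure to stay on for 2 min) in male Swiss mice 30 min after ip dosing; ED50 from clonic phase of audiogenic seizures in DBA/2 mice 30 min after ip dosing (50% DMSO/saline). Both by Litchfield–Wilcoxon, ≥32 animals each.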

| SMILES | logP ([1]; read-out: logP) | ED50 [2] [µmol/kg] | selectivity ratio [3] | TD50 [6] [µmol/kg] | ED50 [7] [µmol/kg] | other results |
| --- | --- | --- | --- | --- | --- | --- |
| CNC(=O)NC(=O)Cc1cc2c(cc1Cc1ccc(N)cc1)OCO2 | 2.23 | 7.65 | 3.6 | 33.3 | 9.28 | Reduction [4]: 32%; Reduction [5]: 54% |
| CCCOC(=O)Cc1cc2c(cc1/C(=N/NC(=O)NC)c1ccc(N)cc1)OCO2 | 3.24 | 8.93 | 3.8 | 68.5 | 18 | – |
| CCOC(=O)Cc1cc2c(cc1/C(=N/NC(=O)NC)c1ccc(N)cc1)OCO2 | 2.89 | 10.9 | 3.3 | 95.1 | 28.8 | – |
| CCCCOC(=O)Cc1cc2c(cc1/C(=N/NC(=O)NCC)c1ccc(N)cc1)OCO2 | 4.24 | 38.7 | 2.2 | 117 | 53.1 | – |
| CCCCNC(=O)N/N=C(\c1ccc(N)cc1)c1cc2c(cc1CC(=O)OC)OCO2 | 3.81 | 38.2 | 2.9 | 188 | 65 | – |
| CCCNC(=O)N1N=C(c2ccc(N)cc2)c2cc3c(cc2CC1=O)OCO3 | 2.77 | – | 2.6 | 182 | – | – |
| CNC(=O)N/N=C(\c1ccc(N)cc1)c1cc2c(cc1CC(=O)OC)OCO2 (stereo in doubt; 10) | – | – | – | – | – | logP [1]: 2.46; ED50 [8]: 24.1 µmol/kg; ED50 [9]: 15.7 µmol/kg; PI [3]: 3.6; ED50 [10]: 7.75 µmol/kg; ED50 [11]: 16.6 µmol/kg; ED50 [12]: 25.5 µmol/kg; ED50 [13]: 36.8 µmol/kg; ED50 [14]: 7.87 µmol/kg; ED50 [15]: 14.7 µmol/kg; ED50 [16]: 8.9 µmol/kg; Reduction [17]: 75%; Reduction [18]: 60%; ED50 [19]: 13.9 µmol/kg; ED50 [20]: 4.62 µmol/kg; TD50 [21]: 28.3 µmol/kg; ED50 [22]: 10.2 µmol/kg |
| CCCCNC(=O)N1N=C(c2ccc(N)cc2)c2cc3c(cc2CC1=O)OCO3 | 3.34 | – | 2.8 | 108 | – | – |
| CCCCOC(=O)Cc1cc2c(cc1/C(=N/NC(=O)NC)c1ccc(N)cc1)OCO2 | 3.81 | 39.8 | 2.7 | 179 | 66.2 | – |
| CNC(=O)N/N=C(\c1ccc(N)cc1)c1cc2c(cc1CC(=O)OC)OCO2 (stereo in doubt; 29) | 2.99 | 9.51 | 3.7 | 38.6 | 10.4 | – |
| CNC(=O)NC(=O)Cc1cc2c(cc1C(=O)c1ccc(N)cc1)OCO2 | 1.82 | 28.9 | 3.4 | 134 | 39.5 | – |
| CCNC(=O)N1N=C(c2ccc(N)cc2)c2cc3c(cc2CC1=O)OCO3 | 2.41 | – | 3.8 | 134 | – | – |
| CCNC(=O)N/N=C(\c1ccc(N)cc1)c1cc2c(cc1CC(=O)OCC)OCO2 | 3.31 | 60.8 | 2.7 | 227 | 84.4 | – |
| CC1=NN=C(c2ccc(N)cc2)c2cc3c(cc2C1)OCO3 [GYKI-52466] | 3.51 | – | 2.1 | – | – | Reduction [23]: 45%; Reduction [24]: 47% |
| CCCNC(=O)N/N=C(\c1ccc(N)cc1)c1cc2c(cc1CC(=O)OC)OCO2 | 3.24 | 42.8 | 3.1 | 177 | 57.1 | – |
| CCCOC(=O)Cc1cc2c(cc1/C(=N/NC(=O)NCC)c1ccc(N)cc1)OCO2 | 3.67 | 40.3 | 3.4 | 187 | 55.5 | – |
| CCNC(=O)N/N=C(\c1ccc(N)cc1)c1cc2c(cc1CC(=O)OC)OCO2 | 2.89 | 32.8 | 3.7 | 113 | 30.3 | – |
| COC(=O)Cc1cc2c(cc1Cc1ccc(N)cc1)OCO2 | 2.68 | 47.7 | 3.1 | 169 | 54.3 | – |
| Nc1ccc(C2=NNC(=O)Cc3cc4c(cc32)OCO4)cc1 | 2.58 | – | 6.3 | – | – | Reduction [23]: 94% |
| CNC(=O)NC(=O)Cc1ccc2c(c1)OCO2 | 1.09 | 74.4 | 2.5 | 219 | 87.8 | – |
| CNC(=O)N1N=C(c2ccc(N)cc2)c2cc3c(cc2CC1=O)OCO3 | 1.99 | – | – | – | – | Reduction [23]: 50%; PI [25]: 3.9; TD50 [21]: 48.6 µmol/kg |

Reference: ChEMBL document CHEMBL1135822, “Novel potent AMPA/kainate receptor antagonists: synthesis and anticonvulsant activity of a series of 2-[(4-alkylsemicarbazono)-(4-amino-phenyl)methyl]-4,5-methylenedioxyphenylacetic acid alkyl esters” (J Med Chem, 2002)
